Screens: PubChem BioAssay, several laboratories
A selection: hits, their analogues and other compounds. The true share with any hit is near 1.3%.
ARFGAP1 inh – inhibitors of rat ARFGAP1 | Arfgap1-stimulated ARF1 GTP hydrolysis, GDP FP detection | inhibition, % at 16.5 µM | 0.26% of 360,000 active;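 active means inhibition above a per-plate limit, mean inhibition of low control wells plus 3 SD, cut at about 25% in these data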;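 further: 0% = DMSO wells with enzyme and 100% = wells lacking Arfgap1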
Target sequence (Q62848 1-136 limits assumed): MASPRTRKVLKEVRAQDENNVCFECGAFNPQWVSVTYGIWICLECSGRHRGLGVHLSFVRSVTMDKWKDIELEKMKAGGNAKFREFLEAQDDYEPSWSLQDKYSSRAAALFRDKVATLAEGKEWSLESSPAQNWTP
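Material: rat Arfgap1 GAP domain (His6, aa 1-136), purified enzyme. Also added: human ARF1(Δ1-17)-GTP substrate. Compound dosing: 16.5 µM single point, 1.26% DMSO. Timing: enzyme reaction 120 min at 25 °C after 20 min preincubation. Signal: GDP detection by fluorescence polarization. Read-out basis: percent inhibition of GAP-stimulated GDP formation, scaled between DMSO and no-Arfgap1 medians.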
Casp6 inh – blocks human caspase-6 cleavage activity | 0.53% of 350,000 active | P55212 | AID 686996 | purified caspase-6, Z-VEID-R110 cleavage fluorescence | inhibition, % at 12.5 µM;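 active means mean inhibition across replicates at least about 35%, with every replicate also reaching that limit, limit read from the data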;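 further: 0% = median of neutral control wells and 100% = no fluorescence left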
Target sequence (P55212 24-179 limits assumed): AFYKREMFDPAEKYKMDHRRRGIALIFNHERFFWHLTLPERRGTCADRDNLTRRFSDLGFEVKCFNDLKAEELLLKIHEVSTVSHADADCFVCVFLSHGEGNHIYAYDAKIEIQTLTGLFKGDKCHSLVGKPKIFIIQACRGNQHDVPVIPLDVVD
Target sequence (P55212 194-293 limits assumed): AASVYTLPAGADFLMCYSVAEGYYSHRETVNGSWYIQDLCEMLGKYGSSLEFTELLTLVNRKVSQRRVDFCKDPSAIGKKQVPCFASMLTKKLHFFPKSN
ASAP1 GAP inh – inhibitors of human ASAP1 ArfGAP activity. Q9ULH1. ASAP1-stimulated ARF1 GTP hydrolysis, GDP FP detection. inhibition, % at 16.5 µM. 0.19% of 360,000 active; in the data active means inhibition above about 25%;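 further: 0% = vehicle with enzyme and substrate and 100% = no enzyme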
LEDGF integ inh – blocks HIV-1 LEDGF/p75-dependent DNA integration; TR-FRET IN-LEDGF/p75 DNA integration, Eu/Cy5; inhibition, % at 3.7 µM; 0.64% of 370,000 active;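 active means inhibition above the screen-wide mean plus 3 SD, cut at about 13% in these data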;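 further: signal is the Cy5 over europium emission ratio at 671 and 618 nm; 0% = plate median of compound wells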
TDP2 inh – blocks human TDP2 phosphodiesterase activity | O95551 | recombinant TDP2, T5PNP hydrolysis, p-nitrophenol absorbance 415 nm | inhibition, % at 12.8 µM | 0.34% of 370,000 active | AID 720702;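 active means inhibition above the mean of all tested compounds plus 3 SD, set per campaign, cut at about 25% in these data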;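 further: 0% = DMSO with enzyme and 100% = buffer with substrate but no TDP2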
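Material: recombinant human TDP2; quantity: TDP2 enzyme at 120 nM final; medium: Tris-HCl pH 7.5 with MgCl2; compound: single concentration, 12.8 µM nominal, with 1% DMSO; incubation: 2 h enzyme incubation at 37 °C; signal: epi absorbance; measure: percent inhibition; benchmarks: high control without enzyme, low control DMSO plus TDP2; repeats: singlicate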
IN multimer up – activates HIV-1 integrase multimerization in LEDGF counter-screen. shares compounds with LEDGF integ inh. TR-FRET HIV-1 integrase multimerization, biochemical. activation, % at 7.7 µM. 17% of 2,000 active. AID 1053131; in the data active means activation above about 8.9%
TRFRET interf – optically interferes with TR-FRET readout in LEDGF counter-screen; shares compounds with LEDGF integ inh; TR-FRET optical interference counterscreen, HIV-1 IN multimerization; inhibition, % at 7.7 µM; 2,000 tested, under 10 active; AID 1053135;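 active means inhibition above the mean over all tested compounds plus 3 SD, which no compound reached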;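 further: 0% = integrase with antibodies and DMSO and 100% = antibodies without integrase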
LEDGF integ conf – confirmation of HIV-1 LEDGF/p75-dependent integration inhibitors; inhibition, % at 3.7 µM; AID 1053136; 36% of 2,000 active; TR-FRET LEDGF/p75-dependent HIV-1 integration, biochemical; shares compounds with LEDGF integ inh; in the data active means inhibition above about 14%
An asterisk follows results filed as active; i = inactive; . = no result shown.

SMILES	ARFGAP1 inh	Casp6 inh	ASAP1 GAP inh	LEDGF integ inh	TDP2 inh	IN multimer up	TRFRET interf	LEDGF integ conf
c1coc(CSSCc2ccco2)c1	-14.1	82.1*	-12.1	46.2*	-2.8	0.5	-2.3	11.3
FC(F)(F)C1=Nc2cccc3cccc(c23)N1	8.2	-0.3	-0.5	78.7*	6.2	57.1*	-205.2	57.0*
Cc1ccc(S(=O)(=O)Nc2ccc(Br)cc2/C=N/n2cnnc2)cc1	-19.3	.	-2.3	17.2*	10.5	-0.1	0.4	27.6*
COc1ccccc1-c1nnc2sc(COc3ccccc3)nn12	4.4	.	-7.9	27.8*	8.8	0.6	-2.8	7.1
CN(C)CC(=O)N1[C@@H]2Cn3c(ccc(-c4cccnc4)c3=O)[C@H]1[C@@H](C(=O)NC1CCC1)[C@@H]2CO	.	-0.8	.	.	.	.	.	.
Cc1ccc2c(c1)c1c(n2CC(O)CN2CCCCCC2)CCCC1 (stereo unspecified)	4.6	.	7.6	4.8	11.1	.	.	.
COC(=O)c1sc2nc(N)c(C#N)cc2c1N	7.5	.	1.1	33.8*	0.7	1.8	-8.9	1.9
CCN(C[C@H]1N[C@@](CC)(C(=O)OC)[C@H]2C(=O)N(Cc3ccccc3)C(=O)[C@@H]12)C(=O)Nc1ccc(C(F)(F)F)cc1	10.7	-0.2	-14.1	65.5*	1.8	-1.9	9.7	-5.0
Cc1[nH]c2ccc(C(=O)OC(C)C(=O)NC3CCCCC3C)cc2c1C (stereo unspecified)	-4.3	-1.0	0.7	1.0	-0.5	.	.	.
COC(=O)c1cccc(NC(=O)Cn2nnc3ccccc32)c1	-12.5	.	2.9	19.2*	4.7	1.0	-5.2	-1.3
Cc1sc2nc(CSCC(=O)Nc3ccc(OC(F)F)cc3)[nH]c(=O)c2c1C	-7.2	-4.1	-2.1	-3.2	0.2	.	.	.
Oc1ccc(Br)cc1-c1cc(-c2ccccc2Cl)[nH]n1	8.1	3.3	3.0	25.5*	-17.4	1.1	-5.8	-3.7
C[C@H]1CN([C@@H](C)CO)C(=O)Cc2cc(NC(=O)Cn3cnnn3)ccc2O[C@H]1CN(C)Cc1ccc(C(F)(F)F)cc1	.	-0.9	.	.	.	.	.	.
NC[C@H](O)c1ccc(O)c(O)c1	5.9	78.9*	-3.2	14.9*	2.6	1.5	-7.3	-10.2
O=C(COC(=O)c1cncc(Br)c1)NCc1ccco1	3.6	.	-0.1	16.3*	-7.7	7.2	-36.4	29.1*
O=C(c1ccccc1NS(=O)(=O)c1ccccc1[N+](=O)[O-])N1CCOCC1	0.8	.	-0.4	1.3	0.6	.	.	.
Cc1ccc([N+](=O)[O-])cc1S(=O)(=O)Nc1ccc(C(=O)N(C)C)cc1	-4.0	-2.1	-6.7	0.8	3.0	.	.	.
Cc1ccc(Cn2c(-c3nonc3N)nc3ccccc32)cc1	5.9	.	-3.2	0.9	1.9	.	.	.
CO[C@H]1CN(C)C(=O)c2cc(NC(=O)C3CC3)ccc2OC[C@H](C)N(Cc2cncnc2)C[C@H]1C	.	0.5	.	.	.	.	.	.
COc1ccc(/C=N/NC(=O)c2cc(O)c(O)c(O)c2)cc1Cn1cc([N+](=O)[O-])cn1	-8.6	62.0*	9.5	68.9*	4.3	53.6*	-270.1	86.7*
Cc1cc(-c2csc(NC(=O)C3=COCCO3)n2)c(C)n1C	-0.4	-1.7	-1.9	43.0*	18.3	7.3	-36.8	46.6*
CCOC(=O)c1ccc(NC(=O)c2nc[nH]c2C(=O)NC)cc1	13.8	2.4	-12.2	18.3*	-8.3	0.0	0.2	-0.7
CCN(CC)S(=O)(=O)c1ccc(C(=O)NN(C)C2=NS(=O)(=O)c3ccccc32)cc1	-3.1	0.2	-2.7	2.3	4.3	.	.	.
CC(=O)Nc1ccc(S(=O)(=O)/N=C2/NC(=O)/C(=C\c3ccco3)S2)cc1	10.9	64.7*	-9.4	23.1*	12.9	5.7	-20.3	6.3
COc1ccc(NC(=O)c2cccnc2)cc1	3.0	-1.0	-2.1	1.8	7.7	.	.	.
SMILES	ARFGAP1 inh	Casp6 inh	ASAP1 GAP inh	LEDGF integ inh	TDP2 inh	IN multimer up	TRFRET interf	LEDGF integ conf
O=C(CC1CC2CCC1C2)Nc1nc(-c2ccccn2)cs1 (stereo unspecified)	0.1	4.8	11.2	15.9*	-17.1	0.9	-4.6	-2.2
O=C(NC(=S)N(CCc1ccccc1)CCc1ccccc1)c1ccco1	-0.7	.	-8.3	14.9*	3.0	-2.2	7.8	19.8*
COc1ccccc1C1C(C(=O)c2cc3ccccc3o2)=C(O)C(=O)N1CCN1CCOCC1 (stereo unspecified)	-6.6	.	-4.6	2.5	-3.9	.	.	.
CC(C)(CS(=O)(=O)[O-])NC(=O)CC[N+](C)(C)CCO	11.8	.	11.6	39.4*	-1.5	122.2*	i	37.8*
COc1cc2cc(C(=O)N/N=C/c3ccc(F)cc3)[nH]c2cc1OC	4.8	0.9	1.7	4.2	-5.5	.	.	.
COc1ccc(OCCOC(=O)c2nc3nccc(C)n3n2)cc1	4.6	-0.3	-3.9	1.9	-0.4	.	.	.
CC1Cc2ccccc2N1C(=O)c1ccc(F)c(S(=O)(=O)N2CCOCC2)c1 (stereo unspecified)	7.1	-1.4	9.3	25.8*	-3.2	1.7	-6.3	3.9
COc1ccc(C#Cc2ccc3c(c2)[C@]2(C(=O)N3)[C@H](c3ccc(OCCO)cc3)N3[C@H](c4ccccc4)[C@H](c4ccccc4)OC(=O)[C@H]3[C@@H]2C(N)=O)cc1	.	-2.0	.	.	.	.	.	.
CC(=O)NC1C(=O)N(CCc2ccccc2)c2ccc(Br)cc21 (stereo unspecified)	-9.3	-0.4	-8.3	6.2	-3.6	.	.	.
Cc1ccn2c(=O)nc(SCC(=O)c3ccccc3)nc2c1	13.6	5.6	-15.2	9.7	1.2	.	.	.
Cc1cc(C)c(S(C)(=O)=O)c(S(=O)(=O)c2ccc(Cl)cc2)n1	7.0	.	-2.5	-1.5	3.5	.	.	.
O=C1C=C(c2cccs2)C[C@H](c2ccccc2)[C@H]1n1nnc([N+](=O)[O-])n1	4.7	.	-1.2	14.2*	3.1	2.2	-8.0	18.3*
CCCCn1c(N)c(N(CCOC)C(=O)c2ccc(N3CCCC3)c([N+](=O)[O-])c2)c(=O)[nH]c1=O	8.0	3.3	-2.4	27.5*	-4.1	0.4	-1.9	2.3
C[C@@H]1CN([C@@H](C)CO)S(=O)(=O)c2ccc(-c3cccnc3)cc2O[C@H]1CN(C)C(=O)CN(C)C	.	0.2	.	.	.	.	.	.
